Measurements reported in ChEMBL document CHEMBL1143410, “Antiviral and anti-inflammatory effects of rosmarinic acid in an experimental murine model of Japanese encephalitis” (Antimicrob Agents Chemother, 2007).
The source made the active and inactive calls. The calls are words filed in the database; no cut-off is given here.

Columns and labels:
[1] = tested on: BV-2; experiment: Antiinflammatory activity in Japanese encephalitis virus GP78 infected mouse BV2 cells assessed as decrease in virus-induced IFN-gamma levels at 25 uM after 18 hrs by Western blot relative to control; type: functional
[2] = tested on: Mus musculus; experiment: Antiinflammatory activity in Japanese encephalitis virus GP78 infected BALB/c mouse assessed as decrease in virus-induced IL12 levels at 25 mg/kg, ip twice daily after 8 to 9 days relative to control; type: functional; settings: route intraperitoneal
How it was run: (§1)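 BALB/c mice (4–5 weeks, either sex; 15 per group) were dosed with RA in PBS at 25 mg/kg i.p. twice daily, from day 1 after infection until the first untreated infected mouse died. IL-12, TNF-α, IFN-γ, MCP-1 and IL-6 in brain tissue lysates were quantified with a mouse cytometric bead array. Statistics used one-way ANOVA with Bonferroni post hoc comparisons.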

[3] = tested on: Japanese encephalitis virus; experiment: Antiviral activity against Japanese encephalitis virus GP78 infected BALB/c mouse assessed as reduction of activated microglia in mouse brain at 25 mg/kg, ip twice daily; type: functional, organism-based; set-up: dose 25 mg/kg
How it was run: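 RA was given at 25 mg/kg i.p. twice daily to infected BALB/c mice. Mice were perfused with PBS containing 7 U/ml heparin, then with 2.5% paraformaldehyde. Cryostat brain sections were stained for Iba-1, and star-shaped activated microglia were counted.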

[4] = tested on: Mus musculus; experiment: Antiinflammatory activity in Japanese encephalitis virus GP78 infected BALB/c mouse assessed as decrease in virus-induced IFN-gamma levels at 25 mg/kg, ip twice daily after 8 to 9 days relative to control; type: functional; settings: route intraperitoneal; how it was run: as §1
[5] = tested on: Mus musculus; experiment: Antiinflammatory activity in Japanese encephalitis virus GP78 infected BALB/c mouse assessed as decrease in virus-induced IL6 levels at 25 mg/kg, ip twice daily after 8 to 9 days relative to control; type: functional; settings: route intraperitoneal; how it was run: as §1
[6] = tested on: Mus musculus; experiment: Toxicity in BALB/c mouse assessed as behavioral activity at 25 mg/kg, ip twice daily; type: organism-based; set-up: dose 25 mg/kg, route intraperitoneal; settings: in vivo
How it was run: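 Uninfected BALB/c mice (4–5 weeks, either sex; 15 per group) received RA alone, dissolved in PBS, at 25 mg/kg i.p. twice daily. Behavior was observed and compared with a PBS-injected control group.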

[7] = tested on: Mus musculus; experiment: Antiinflammatory activity in Japanese encephalitis virus GP78 infected BALB/c mouse assessed as increase in IkappaB-alpha levels at 25 mg/kg, ip twice daily after 8 to 9 days relative to control; type: functional, organism-based; set-up: dose 25 mg/kg
How it was run: (§2)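 BALB/c mice (4–5 weeks, either sex; 15 per group) received RA dissolved in PBS at 25 mg/kg i.p. twice daily. Dosing began one day after infection and continued until the first untreated infected mouse died. Brain protein (10 μg) was Western blotted with pNF-κB, IκB-α and Cox-2 antibodies (1:1,000), using β-tubulin as loading reference and HRP chemiluminescence detection. Groups were compared by one-way ANOVA with Bonferroni post hoc tests.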

[8] = tested on: BV-2; experiment: Antiinflammatory activity in Japanese encephalitis virus GP78 infected mouse BV2 cells assessed as decrease in virus-induced MCP1 levels at 25 uM after 18 hrs by Western blot relative to control; type: functional
[9] = tested on: Japanese encephalitis virus; experiment: Antiviral activity against Japanese encephalitis virus GP78 infected BALB/c mouse assessed as inhibition of viral proteins in mouse brain at 25 mg/kg, ip twice daily after 8 to 9 days by immunoblot; type: functional, organism-based; set-up: dose 25 mg/kg
[10] = tested on: BV-2; experiment: Antiinflammatory activity in Japanese encephalitis virus GP78 infected mouse BV2 cells assessed as decrease in virus-induced TNFalpha levels at 25 uM after 18 hrs by Western blot relative to control; type: functional
[11] = tested on: Mus musculus; experiment: Antiinflammatory activity in Japanese encephalitis virus GP78 infected BALB/c mouse assessed as decrease in virus-induced MCP1 levels at 25 mg/kg, ip twice daily after 8 to 9 days relative to control; type: functional; settings: route intraperitoneal; how it was run: as §1
[12] = tested on: Mus musculus; experiment: Antiinflammatory activity in Japanese encephalitis virus GP78 infected BALB/c mouse assessed as decrease in phosphorylated NF-kappaB levels at 25 mg/kg, ip twice daily after 8 to 9 days relative to control; type: functional, organism-based; set-up: dose 25 mg/kg; how it was run: as §2
[13] = tested on: BV-2; experiment: Antiinflammatory activity in Japanese encephalitis virus GP78 infected mouse BV2 cells assessed as decrease in virus-induced IL6 levels at 25 uM after 18 hrs by Western blot relative to control; type: functional
[14] = tested on: Mus musculus; experiment: Antiinflammatory activity in Japanese encephalitis virus GP78 infected BALB/c mouse assessed as decrease in virus-induced TNFalpha levels at 25 mg/kg, ip twice daily after 8 to 9 days relative to control; type: functional; settings: route intraperitoneal; how it was run: as §1
[15] = tested on: Mus musculus; experiment: Antiinflammatory activity in Japanese encephalitis virus GP78 infected BALB/c mouse assessed as decrease in Cox2 levels at 25 mg/kg, ip twice daily after 8 to 9 days relative to control; type: functional, organism-based; set-up: dose 25 mg/kg; how it was run: as §2
[16] = tested on: Japanese encephalitis virus; experiment: Antiviral activity against Japanese encephalitis virus GP78 infected BALB/c mouse assessed as reduction in mortality rate at 25 mg/kg, ip twice daily administered 1 day post viral-challenge; type: functional; set-up: scale not given: the % may be the effect or the level left; settings: route intraperitoneal
How it was run: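 Survival was followed in infected BALB/c mice (4–5 weeks, either sex; 15 per group). Animals received RA in PBS at 25 mg/kg i.p. twice daily, from day 1 post-infection until the first untreated infected animal died. Symptoms (limb paralysis, tremor, piloerection, stiffening) were recorded alongside deaths.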

[17] = tested on: BV-2; experiment: Antiinflammatory activity in Japanese encephalitis virus GP78 infected mouse BV2 cells assessed as decrease in virus-induced IL12 levels at 25 uM after 18 hrs by Western blot relative to control; type: functional
[18] = tested on: Japanese encephalitis virus; experiment: Antiviral activity against Japanese encephalitis virus GP78 infected BALB/c mouse assessed as inhibition of viral mRNA transcript in mouse brain at 25 mg/kg, ip twice daily after 8 to 9 days; type: functional, organism-based; set-up: dose 25 mg/kg

How did the “fold change (FC)” value [1] turn out when `O=C(/C=C/c1ccc(O)c(O)c1)O[C@H](Cc1ccc(O)c(O)c1)C(=O)O` [ROSMARINIC ACID] was run?
The value was 12.

What about the “fold change (FC)” value [2] of the same compound?
The value was 5.

What about the Activity [3] of the same compound?
Its Activity is “Active”.

And the “fold change (FC)” value [4]?
The value was 6.

What about the “fold change (FC)” value [5] of the same compound?
The value was 9.

And the Activity [6]?
The Activity was “Non-toxic”.

And the Activity [7]?
Its Activity is “Active”.

And the “fold change (FC)” value [8]?
The value was 25.

What about the Activity [9] of the same compound?
Its Activity is “Active”.

And the “fold change (FC)” value [10]?
The value was 14.

And the “fold change (FC)” value [11]?
The value was 100.

What about the Activity [12] of the same compound?
Its Activity is “Active”.

What about the “fold change (FC)” value [13] of the same compound?
Its value is 12.5.

And the “fold change (FC)” value [14]?
Its value is 18.

What about the Activity [15] of the same compound?
Its Activity is “Active”.

And the Activity [16]?
The Activity was 20%.

What about the “fold change (FC)” value [17] of the same compound?
Its value is 13.

And the Activity [18]?
The Activity was “Active”.
